NPY-Y1 PAM-ag: potentiates or activates human NPY-Y1 receptor. 0.37% of 220,000 active. AID 1304. activation, % at 3.6 µM. NPY-Y1 expressing cells, potentiator/agonist activation; in the data active means activation above about 33%, passing the limit was not always enough;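 further: cells stimulated with NPY at EC10 then isoproterenol at EC100; 0% = low agonist plus stimulus and 100% = saturating agonist plus stimulus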
Target sequence (P25929 whole entry, looked up): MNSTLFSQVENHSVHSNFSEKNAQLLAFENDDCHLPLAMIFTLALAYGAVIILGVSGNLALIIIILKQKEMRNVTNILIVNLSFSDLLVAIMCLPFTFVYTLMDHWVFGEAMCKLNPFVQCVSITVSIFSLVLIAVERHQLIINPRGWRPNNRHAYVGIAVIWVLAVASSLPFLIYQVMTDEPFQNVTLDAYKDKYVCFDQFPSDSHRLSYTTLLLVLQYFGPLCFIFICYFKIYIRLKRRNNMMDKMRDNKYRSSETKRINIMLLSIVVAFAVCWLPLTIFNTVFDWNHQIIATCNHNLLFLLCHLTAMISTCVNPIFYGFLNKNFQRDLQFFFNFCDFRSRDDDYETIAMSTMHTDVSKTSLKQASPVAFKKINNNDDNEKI
NPY-Y2 antag: NPY-Y2 (human) receptor antagonism | P49146 | NPY-Y2 expressing cells, antagonist mode | inhibition, % at 2.7 µM | 0.99% of 140,000 active; in the data active means inhibition above about 17%;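 further: 0% = vehicle with agonist challenge and 100% = reference antagonist with challenge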
NPY2 pot ag: potentiators or agonists of human neuropeptide Y receptor Y2; P49146; cells expressing NPY-Y2, potentiator/agonist read-out; activation, % at 3.6 µM; 0.45% of 220,000 active; in the data active means activation above about 27%;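 further: cells stimulated with NPY near EC25 plus isoproterenol at EC100; 0% = vehicle plus submaximal agonist and 100% = vehicle plus saturating agonist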
NPY-Y1 antag: NPY-Y1 (human) receptor antagonism; 1% of 200,000 active; HEK293-CNG Y1 cells, membrane potential fluorescence; NPY at EC95, then isoproterenol; AID 1040; P25929; inhibition, % at 3.6 µM;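 active means inhibition above the campaign mean inhibition of all tested compounds plus 3 SD, cut at about 20% in these data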;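 further: 0% = DMSO wells given NPY plus isoproterenol and 100% = isoproterenol alone without NPY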
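Test system: HEK293 cells co-expressing NPY Y1 receptor and cyclic-nucleotide gated channel; Also added: NPY (25 nM), isoproterenol (1 µM), Ro 20-1724 (25 µM); Compound dosing: one concentration, 3.6 µM, in 0.4% DMSO; Timing: dye 3 h, compound 60 min room temperature, stimulation 45 min; Technique: Membrane-potential fluorescent dye readout.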
NPY1 antag ctr: counter-screen for NPY-Y2 antagonists: human NPY-Y1 antagonism; inhibition, % at 3.6 µM; 19% of 710 active; cell-based NPY-Y1 antagonism counterscreen; shares compounds with NPY-Y2 antag; in the data active means inhibition above about 20%;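 further: cells challenged with NPY then isoproterenol with cAMP sensed through a CNG channel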
NPY-Y2 ant conf: human NPY-Y2 antagonism, confirmation | shares compounds with NPY-Y2 antag | HEK293 NPY-Y2 CNG channel, membrane potential fluorescence | inhibition, % at 2.8 µM | 32% of 710 active;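 active means mean inhibition of triplicate wells above the hit cutoff set in the primary screen, cut at about 17% in these data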;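 further: 0% = DMSO with NPY challenge and 100% = BIIE0246 high control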
* hit, by the source's call. Shown are actives, neighbours in structure and some others; about 1.8% of the full set was active somewhere.

What do the screens show for `COc1ccc(NC(=O)C2CCC(C(C)(C)C)CC2)cc1S(=O)(=O)N1CCCCC1` (stereo not given)?
NPY-Y1 PAM-ag: -26; NPY-Y2 antag: 21*; NPY2 pot ag: 1; NPY-Y1 antag: -1; NPY1 antag ctr: 6; NPY-Y2 ant conf: 3

Results for O=C(O)C1CCN(c2nc(-c3ccccc3)nc3c2oc2ccccc23)CC1 ?
NPY-Y1 PAM-ag: -4; NPY-Y2 antag: 1; NPY2 pot ag: -8; NPY-Y1 antag: -16

What do the screens show for `c1ccc2c(c1)oc1c(N3CCOCC3)ncnc12`?
NPY-Y1 PAM-ag: -12; NPY-Y2 antag: 3; NPY2 pot ag: 2; NPY-Y1 antag: 3

Results for CCOc1ccccc1N1CCN(C(=O)c2csc(C)c2CC)CC1 ?
NPY-Y1 PAM-ag: -10; NPY2 pot ag: -14; NPY-Y1 antag: 5

What do the screens show for `COC(=O)c1ccc(OCC(=O)c2ccc(C)c(C)c2)cc1`?
NPY-Y1 PAM-ag: -14; NPY-Y2 antag: 26*; NPY2 pot ag: -1; NPY-Y1 antag: 12; NPY1 antag ctr: 17; NPY-Y2 ant conf: 6

How did CCc1ccccc1NC(=O)N1CCC(NC(=O)C(Cc2ccccc2)NC(C)=O)CC1 (stereo not given) do in these assays?
NPY-Y1 PAM-ag: 9; NPY2 pot ag: 4; NPY-Y1 antag: 5

What do the screens show for `CCc1n[nH]c(=S)n1/N=C/c1cc(Br)c(OC)cc1OC`?
NPY-Y1 PAM-ag: -16; NPY-Y2 antag: 21*; NPY2 pot ag: 2; NPY-Y1 antag: 2; NPY1 antag ctr: 6; NPY-Y2 ant conf: 18*

What do the screens show for `CCOc1ccc(NC(=O)C2(c3ccc(OC)c(OC)c3)CCCC2)cc1`?
NPY-Y1 PAM-ag: -16; NPY-Y2 antag: 27*; NPY2 pot ag: -2; NPY-Y1 antag: 8; NPY1 antag ctr: 4; NPY-Y2 ant conf: 3

Results for CN(C)S(=O)(=O)c1ccc(N2CCCC2)c(C(=O)N2CCN(c3ccc([N+](=O)[O-])cc3)CC2)c1 ?
NPY-Y1 PAM-ag: -8; NPY2 pot ag: 12; NPY-Y1 antag: -4

What do the screens show for `O=C(c1cc2ccccc2oc1=O)N(Cc1ccccc1)Cc1ccc2c(c1)OCO2`?
NPY-Y1 PAM-ag: 16; NPY-Y2 antag: 2; NPY2 pot ag: 3; NPY-Y1 antag: 0

What do the screens show for `CC(C)CCNC(=O)Cn1c(NCCC(C)C)nc2c1c(=O)n(C)c(=O)n2C`?
NPY-Y1 PAM-ag: -12; NPY-Y2 antag: 1; NPY2 pot ag: 4; NPY-Y1 antag: 60*

How did Oc1ccc(/C=N/NC(=S)NCCN2CCOCC2)c(O)c1 do in these assays?
NPY-Y1 PAM-ag: -21; NPY2 pot ag: 2; NPY-Y1 antag: -5

How did C/C(=N/NC(=O)CNS(=O)(=O)c1ccc(C)cc1)c1cccc([N+](=O)[O-])c1 do in these assays?
NPY-Y1 PAM-ag: -13; NPY2 pot ag: -11; NPY-Y1 antag: -2

How did COC(=O)c1cc2occc2n1Cc1nc(-c2ccccc2Cl)oc1C do in these assays?
NPY-Y1 PAM-ag: 4; NPY-Y2 antag: 20*; NPY2 pot ag: -5; NPY-Y1 antag: 4; NPY1 antag ctr: 13; NPY-Y2 ant conf: 20*

Results for CCCc1nc(SCc2ccc(Cl)cc2Cl)n[nH]1 ?
NPY-Y1 PAM-ag: -32; NPY-Y2 antag: 18*; NPY2 pot ag: -4; NPY-Y1 antag: 2; NPY1 antag ctr: 3; NPY-Y2 ant conf: 7

How did COc1ccc(C(=O)Nc2ccccc2C(=O)NCc2ccco2)cc1OC do in these assays?
NPY-Y1 PAM-ag: -6; NPY-Y2 antag: 3; NPY2 pot ag: 3; NPY-Y1 antag: -2

What do the screens show for `COc1ccc(/C=C/C(O)=C2/C(=O)N(C)C3(C)CC2c2ccccc2O3)cc1` (stereo not given)?
NPY-Y1 PAM-ag: -30; NPY-Y2 antag: 21*; NPY2 pot ag: 2; NPY-Y1 antag: 11; NPY1 antag ctr: 16; NPY-Y2 ant conf: 11

How did CCOC(=O)Cn1nc(-c2ccccc2)c2cnc3ccc(CC)cc3c21 do in these assays?
NPY-Y1 PAM-ag: 2; NPY-Y2 antag: 26*; NPY2 pot ag: 6; NPY-Y1 antag: 4; NPY1 antag ctr: 20; NPY-Y2 ant conf: 13

How did COC(=O)c1cc(NC(=O)Cc2cc(OC)c(OC)c(OC)c2)cc(C(=O)OC)c1 do in these assays?
NPY-Y1 PAM-ag: 1; NPY2 pot ag: 0; NPY-Y1 antag: 3

How did Cc1ccc(C(C(=O)NC2CCCCC2)N(Cc2cccnc2)C(=O)C2COc3ccccc3O2)o1 (stereo not given) do in these assays?
NPY-Y1 PAM-ag: 8; NPY-Y2 antag: 25*; NPY2 pot ag: 2; NPY-Y1 antag: 7; NPY1 antag ctr: 3; NPY-Y2 ant conf: 8

How did Cc1[nH]c(=O)[nH]c(=O)c1S(=O)(=O)N1CCCC(C(=O)NCCC2=CCCCC2)C1 (stereo not given) do in these assays?
NPY-Y1 PAM-ag: -14; NPY2 pot ag: -7; NPY-Y1 antag: 2

How did CCN=C1S/C(=C\c2cc(OCC)c(O)cc2Br)C(=O)N1CC do in these assays?
NPY-Y1 PAM-ag: -28; NPY-Y2 antag: 27*; NPY2 pot ag: 7; NPY-Y1 antag: 15; NPY1 antag ctr: 25*; NPY-Y2 ant conf: 43*

What do the screens show for `CC(/C=C1\SC(=S)N(NC(=O)c2ccc(C)cc2)C1=O)=C\c1ccccc1`?
NPY-Y1 PAM-ag: -11; NPY-Y2 antag: 19*; NPY2 pot ag: -18; NPY-Y1 antag: 13; NPY1 antag ctr: 17; NPY-Y2 ant conf: 20*

How did O=C(NCc1ccccn1)c1cc(-c2ccc(Cl)cc2)nc2ccccc12 do in these assays?
NPY-Y1 PAM-ag: -30; NPY-Y2 antag: 27*; NPY2 pot ag: 8; NPY-Y1 antag: 12; NPY1 antag ctr: 4; NPY-Y2 ant conf: 4

How did O=c1n(Cc2ccc(Cl)cc2)c2sc3c(c2c2ncnn12)CCCC3 do in these assays?
NPY-Y1 PAM-ag: -31; NPY-Y2 antag: 41*; NPY2 pot ag: -15; NPY-Y1 antag: 0; NPY1 antag ctr: 22*; NPY-Y2 ant conf: 32*

What do the screens show for `CCC(C)n1c(SCC(=O)NCc2ccco2)nnc1-c1cccc(S(=O)(=O)N2CCOCC2)c1` (stereo not given)?
NPY-Y1 PAM-ag: 6; NPY-Y2 antag: -1; NPY2 pot ag: -10; NPY-Y1 antag: 5

Results for CCOC(=O)c1cccc(NC(=O)C2(S(=O)(=O)c3ccc(C)cc3)CC2)c1 ?
NPY-Y1 PAM-ag: 5; NPY-Y2 antag: 0; NPY2 pot ag: 0; NPY-Y1 antag: -3

What do the screens show for `CN(C)CCNC(=O)COc1ccc(Cl)cc1Cl`?
NPY-Y1 PAM-ag: -17; NPY-Y2 antag: 5; NPY2 pot ag: -11; NPY-Y1 antag: -8

What do the screens show for `O=C(NC(=S)NCCCN1CCOCC1)c1cccc2ccccc12`?
NPY-Y1 PAM-ag: -11; NPY2 pot ag: -13; NPY-Y1 antag: 3

What do the screens show for `Cc1ccc(C)c(NS(=O)(=O)c2cc(C(=O)Nc3ccccc3-c3ccccc3)ccc2C)c1`?
NPY-Y1 PAM-ag: 18; NPY-Y2 antag: 22*; NPY2 pot ag: -41; NPY-Y1 antag: 5; NPY1 antag ctr: 0; NPY-Y2 ant conf: 117*

How did COc1ccc(-c2c(C(F)(F)F)nn(C)c2NC(=O)CSCC(=O)O)cc1 do in these assays?
NPY-Y1 PAM-ag: -3; NPY2 pot ag: 2

Results for Cc1cc(/C=N/n2cnnc2)c(C)n1-c1ccc(OCc2ccc(Cl)cc2Cl)cc1 ?
NPY-Y1 PAM-ag: -58; NPY-Y2 antag: 22*; NPY2 pot ag: -9; NPY-Y1 antag: 8; NPY1 antag ctr: 21*; NPY-Y2 ant conf: 24*

Screening results as filed in PubChem BioAssay.
